TDP2 absorb = blocks human TDP2 phosphodiesterase activity; O95551; recombinant TDP2, T5PNP hydrolysis, p-nitrophenol absorbance 415 nm; inhibition, % at 12.8 µM; 370,000 compounds, 0.34% hits;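 active = inhibition above the mean of all tested compounds plus 3 SD, set per campaign, cut at about 25% in these data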;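 note: 0% = DMSO with enzyme and 100% = buffer with substrate but no TDP2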
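Incubation: 2 h at 37 °C; Test system: recombinant human TDP2; Quantity: enzyme 120 nM; Read-out basis: percent inhibition; Medium: 50 mM Tris-HCl pH 7.5 with Mg2+, KCl, DTT, BSA; Repeats: single replicate; Compound: 12.8 µM single point, 1% DMSO; Signal: epi absorbance; Reagent: 5 mM T5PNP chromogenic substrate; Benchmarks: no-enzyme high, DMSO-plus-enzyme low.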
PAD4 FP inh = PAD4 (human) enzyme inhibition; Q9UM07; recombinant PAD4, RCA probe fluorescence polarization; inhibition, % at 6.36 µM; 330,000 compounds, 0.41% hits;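 active = percent inhibition above a cutoff equal to the mean of all tested compounds plus 3 SD, cut at about 15% in these data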;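 note: 0% = PAD4 with RCA probe and DMSO and 100% = probe without PAD4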
E coli Lon inh = inhibits E. coli Lon protease; 360,000 compounds, 0.42% hits; inhibition, % at 7.94 µM; AID 602123; P0A9M0; purified E. coli Lon protease, fluorescence polarization; in the data active = inhibition above about 13%, passing the limit was not always enough;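 note: 0% = enzyme with probe and DMSO and 100% = no enzyme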
PRMT1 FP inh = blocks human protein arginine methyltransferase 1; AID 652257; 370,000 compounds, 1.3% hits; inhibition, % at 2.79 µM; recombinant PRMT1, activity-based probe fluorescence polarization; Q99873;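 active = inhibition above about 21% made by adding two undisclosed values, limit read from the data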
Target sequence (Q99873 whole entry, looked up): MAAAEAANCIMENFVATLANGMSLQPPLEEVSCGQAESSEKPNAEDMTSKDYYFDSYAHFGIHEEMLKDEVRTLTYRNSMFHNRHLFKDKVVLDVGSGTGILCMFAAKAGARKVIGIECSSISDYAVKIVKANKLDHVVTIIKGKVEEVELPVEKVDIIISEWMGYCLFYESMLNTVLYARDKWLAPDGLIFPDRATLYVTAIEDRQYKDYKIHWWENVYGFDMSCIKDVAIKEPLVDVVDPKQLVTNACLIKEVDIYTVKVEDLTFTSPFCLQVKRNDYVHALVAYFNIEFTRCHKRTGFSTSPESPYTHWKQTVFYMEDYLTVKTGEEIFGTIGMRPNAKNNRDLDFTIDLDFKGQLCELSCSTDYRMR
GSTO1 inh = counter-screen for RBBP9 inhibitors: inhibitors of human GSTO1; P78417; recombinant GSTO1, activity-based probe fluorescence polarization; inhibition, % at 5.96 µM; 300,000 compounds, 1.1% hits; AID 1974;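 active = inhibition above the campaign mean inhibition plus 3 SD, cut at about 35% in these data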;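 note: 0% = GSTO1-1 with DMSO and 100% = wells lacking GSTO1-1 enzyme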
Target sequence (P78417 whole entry, looked up): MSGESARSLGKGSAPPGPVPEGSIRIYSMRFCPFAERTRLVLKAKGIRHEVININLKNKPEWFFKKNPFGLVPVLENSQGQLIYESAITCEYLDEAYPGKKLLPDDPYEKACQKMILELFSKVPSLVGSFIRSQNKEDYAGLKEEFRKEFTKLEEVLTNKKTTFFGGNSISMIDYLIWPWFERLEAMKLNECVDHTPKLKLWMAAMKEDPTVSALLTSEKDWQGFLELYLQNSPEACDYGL
PRMT1 inh conf = PRMT1 (human) inhibition, FP confirmation; recombinant His-PRMT1, activity-based probe fluorescence polarization; shares compounds with PRMT1 FP inh; inhibition, % at 2.79 µM; AID 687036; 3,300 compounds, 42% hits;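 active = mean inhibition across replicates above the hit cutoff derived for the earlier primary screen, cut at about 22% in these data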
Numbers without * were called inactive; / = not tested or not shown. Shown are actives, neighbours in structure and some others; about 2.5% of the full set was active somewhere.

SMILES	TDP2 absorb	PAD4 FP inh	E coli Lon inh	PRMT1 FP inh	GSTO1 inh	PRMT1 inh conf
CC1(C)SCC(C(=O)O)N1C=O (centres undefined)	10.3	-0.4	-2.5	25.8*	8.9	1.6
CC1CCC2C(=O)N(c3ccc(S(=O)(=O)c4ccccc4)cc3)C(=O)C2C1 (centres undefined)	2.5	3.6	11.8	44.9*	-8.7	4.6
Cc1ccc(OCc2nnc(SCC(=O)Nc3ncc(C)s3)o2)cc1	3.0	-1.1	-2.2	29.8*	27.5	1.5
Cc1ccc(-n2c(SCC(=O)Nc3ccccc3-c3ccccc3)nnc2-c2cccnc2)cc1	-5.7	/	/	-4.4	/	/
Cc1ccc(/C=C2\CCCC3=C2NC(=S)NC3c2ccc(C)cc2)cc1 (centres undefined)	3.1	-6.3	0.9	45.2*	6.3	35.3*
COc1ccc(C2C3=C(N=C4SCC(=O)N42)c2ccccc2CC3)cc1OC (centres undefined)	-6.1	10.3	3.7	54.5*	3.0	18.7
CNC(=O)C1C(=S)NC(N)=C(C#N)C1c1ccccc1 (centres undefined)	12.0	-4.9	1.3	61.0*	10.5	12.2
COC(=O)[C@@]12CCCCC3=C1N(CCC3)C(=O)[C@H]2CC(=O)NCc1cccc(C(F)(F)F)c1	0.3	/	/	0.0	/	/
CC(C)C[C@H]1COc2ccc(Cl)cc2S(=O)(=O)N1Cc1cn(Cc2ccc(C(F)(F)F)cc2)nn1	-13.8	/	/	-1.8	/	/
O=C(NNc1nc2cc3c(cc2s1)OCCO3)c1ccc(F)cc1	0.5	-4.0	5.2	32.8*	-4.6	-0.9
COCC(O)Cn1ccnc1[N+](=O)[O-] (centres undefined)	5.1	/	-0.9	0.8	/	/
CC[n+]1c(C=C2C=C(C)OC(C)=C2)sc2ccccc21	0.8	/	-58.8	-2.0	/	/
CCOC(=O)c1ccc(NC(=S)N2CCSC2c2ccc(OC)cc2)cc1 (centres undefined)	2.2	-3.3	8.0	88.0*	-4.3	4.2
Nn1c(SCc2cn3cc(Cl)ccc3n2)nnc1-c1ccncc1	-10.5	-0.6	-0.2	25.0*	8.0	39.8*
c1ccc(CSc2ccc(-c3ccco3)nn2)cc1	-2.7	-0.8	7.7	6.9	-0.4	/
Cc1cccc(NC(=O)CSc2nnc(SCc3ccc(Cl)cc3)s2)c1	-4.8	/	/	0.9	/	/
COc1ccc(-n2c(SCc3nc4ccccc4[nH]3)nc3ccccc3c2=O)cc1	8.9	/	/	1.9	/	/
COc1ccc(NCc2nnc(SCC(=O)c3ccc(OC)cc3)o2)cc1	0.6	-1.4	0.7	6.7	23.4	/
Cc1nc(NC(=O)c2cccnc2Cl)sc1C	13.2	-3.7	1.5	0.3	8.0	/
CC(CCN1CCC(C(O)(c2ccccc2)c2ccccc2)CC1)Oc1cccc(Cl)c1 (centres undefined)	-2.8	/	/	-4.5	/	/
O=c1cc(-c2ccccc2)nc2cc(-c3ccco3)[nH]n12	-8.2	-10.7	-3.8	30.3*	-29.2	-0.5
CCOC(=O)c1c(SCCN2CCCCC2)n(-c2ccccc2)c(=S)n(-c2ccccc2)c1=O	-2.7	/	-6.3	31.3*	/	4.2
O=c1c2cc(F)ccc2sn1-c1ccccc1Cl	1.7	/	-3.0	61.3*	/	94.8*
CCc1cccc(NC(=O)CSCc2nc3sc(C)c(C)c3c(=O)[nH]2)c1	-6.1	0.4	-3.7	4.0	/	/
CCOc1ccc(CCNC(=O)c2cc3ccsc3n2C)cc1OCC	-4.2	/	/	2.4	/	/
SMILES	TDP2 absorb	PAD4 FP inh	E coli Lon inh	PRMT1 FP inh	GSTO1 inh	PRMT1 inh conf
COCCCN1C(=O)[C@H](CC(=O)NCc2cccc3ccccc23)[C@]2(C(=O)OC)CCCCC=C12	2.2	/	/	1.4	/	/
CC(C)(CNC(=O)c1cccc(S(=O)(=O)Nc2ccc(SC(F)F)cc2)c1)N1CCOCC1	-2.2	/	-8.4	46.1*	/	65.7*
O=S(NC1CCCCC1)C12CC3CC(CC(C3)C1)C2 (centres undefined)	3.4	3.1	4.2	99.5*	2.5	-1.5
c1ccc2c(c1)[nH]c1nc(SCCN3CCOCC3)nnc12	-8.2	2.8	-5.5	29.9*	-6.0	3.2
Fc1ccccc1Nc1n[nH]c(=S)s1	-0.6	5.0	1.3	7.6	-0.9	/
CCc1c(O)nc(SCC(=O)Nc2cc(C)on2)n(-c2ccccc2)c1=O	-4.6	-1.2	0.5	53.1*	1.8	23.7*
COC(=O)c1ccc2nc(-c3ccco3)c(Cc3ccsc3)n2c1	1.6	/	/	32.5*	/	37.4*
C=CCNC(=O)c1ccsc1N	-1.6	/	/	27.4*	/	12.2
C(#CC1=CCCCC1)CNCc1ccccc1	-0.8	/	/	2.3	/	/
CC(C)OC(=O)c1ccc(NCc2cc(O)ccc2O)cc1	-1.0	/	5.2	36.2*	/	30.0*
C/C(C=NNC(=O)CSc1nnc(-c2ccc(Cl)cc2)n1-c1ccc(C)cc1)=C\c1ccccc1	-0.6	/	/	-2.5	/	/
Cc1ccc([N+](=O)[O-])cc1NC(=O)/C=C/C(=O)O	5.0	-1.2	5.3	48.7*	0.1	5.3
CN(Cc1cnn(C)c1)Cc1nc(-c2ccc(Cl)cc2)no1	-9.5	3.1	-11.8	3.1	4.7	/
COc1cccc(CNC(=O)[C@@H]2CCCN2C(=O)[C@@H]2CCCN2S(=O)(=O)c2ccc(OC)c(C)c2)c1	0.7	/	4.7	-3.3	/	/
CN(C)c1ccc(C2NCCS2)cc1 (centres undefined)	-7.1	-1.3	-6.2	35.3*	4.0	33.9*
Cc1ccc(C2NCCS2)cc1 (centres undefined)	-17.9	0.2	-1.9	32.3*	7.4	8.0
COc1ccc(C(=O)C[n+]2ccc3c(c2)nc(Cc2ccccc2)n3C)cc1	-4.2	/	/	28.5*	/	5.7
CCOc1ccc(-n2c(SCC(=O)Nc3ccc(S(=O)(=O)Nc4nccs4)cc3)nnc2-c2ccncc2)cc1	-0.5	/	/	-3.5	/	/
Cc1ccc(S(=O)(=O)c2nc(S(C)(=O)=O)sc2N2CCC(C)CC2)cc1	-11.7	0.8	1.5	27.6*	-8.8	1.0
c1ccc(CC2CCN(C3=Nc4cccc5cccc3c45)CC2)cc1	/	-5.2	-23.2	/	-0.9	/
COc1ccc(C)cc1-n1c(C)cc(C=O)c1C	-5.0	-0.8	2.4	2.4	3.5	/
Cc1ccc(/C=N/N2CCN(Cc3ccc(Cl)cc3)CC2)o1	7.9	-1.1	-6.2	41.8*	-3.5	-6.5
Cc1ccc(NC(=O)C2CC3CCC2C3)c(C)c1 (centres undefined)	6.1	/	/	3.6	/	/
COc1ccc(NCc2nnc(SCC(=O)Nc3cccc(C)c3)o2)cc1	-15.1	-6.4	2.3	36.7*	-3.5	28.7*
CCOC(=O)c1ccc(NC(=S)N2CCSC2c2ccc(Cl)cc2)cc1 (centres undefined)	-9.3	-3.6	-3.3	83.7*	-11.5	-0.5
